Screens: PubChem BioAssay, The Scripps Research Institute Molecular Screening Center
CTSL1 counter: cathepsin L1 inhibition, PFM18AAP counter-screen; inhibition, % at 5.96 µM; AID 1906; recombinant F. hepatica cathepsin L1, Z-Leu-Arg-MCA fluorescence; actives 0.49% (n = 300,000);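 active = inhibition above the mean of all tested compounds plus 3 SD, set per screening campaign, cut at about 17% in these data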;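 note: 0% = plate median of test compound wells and 100% = 1 µM Z-Phe-Ala-diazomethylketone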
ZTA counter: counter-screen for EBNA-1 inhibitors: inhibitors of Epstein-Barr virus ZTA. inhibition, % at 11 µM. actives 0.15% (n = 320,000). AID 2234. ZTA-DNA binding, fluorescence polarization. P03206; in the data active = inhibition above about 33%
Target sequence (P03206 whole entry, looked up): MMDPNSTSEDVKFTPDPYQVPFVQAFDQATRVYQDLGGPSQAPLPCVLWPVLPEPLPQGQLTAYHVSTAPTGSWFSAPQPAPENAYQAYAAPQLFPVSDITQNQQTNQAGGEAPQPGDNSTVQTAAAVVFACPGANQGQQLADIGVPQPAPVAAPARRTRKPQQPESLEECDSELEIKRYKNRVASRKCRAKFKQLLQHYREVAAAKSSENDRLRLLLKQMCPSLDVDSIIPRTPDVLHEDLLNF
HCV NS3 hel inh: inhibitors of Hepatitis C virus NS3 helicase. NS3 helicase DNA unwinding, Cy5 molecular beacon fluorescence. inhibition, % at 10.9 µM. actives 0.56% (n = 290,000);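 active = inhibition above the mean of all tested compounds plus 3 SD, set per campaign, cut at about 35% in these data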;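 note: 0% = DMSO wells and 100% = thioflavine S control wells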
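Test system: hepatitis C virus NS3 helicase domain fragment enzyme. Also added: annealed dual-labelled DNA beacon duplex, ATP-started. Timing: 60 min unwinding reaction at 25 °C after ATP addition. Technique: Cy5 fluorescence. Measure: % inhibition of unwinding.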
EBNA-1 inh: blocks EBNA-1 binding to DNA; EBNA-1 DNA binding, fluorescence polarization; AID 1950; actives 0.34% (n = 300,000); inhibition, % at 14.8 µM; in the data active = inhibition above about 28%
* hit, by the source's call; nt = no result given; + = active, no number. This is a sample that favours compounds with a hit; in the whole collection about 1.4% have one here.

SMILES	CTSL1 counter	ZTA counter	HCV NS3 hel inh	EBNA-1 inh
CC(/C=C1\SC(=O)N(CC(=O)Nc2cccc(O)c2)C1=O)=C\c1ccccc1	0	18	-22	-1
CC(C)(C)OC(=O)N[C@@H](Cc1ccccc1)c1nnc(S(=O)(=O)Cc2cccc(F)c2)o1	31*	3	-1	4
Cc1ccn2c(=O)c(C(=O)NCCCN3CCCCC3C)c(O)nc2c1 (centres undefined)	0	8	6	-3
Cc1c(C(=O)OCC(=O)Nc2ccc(S(N)(=O)=O)cc2)oc2c1ccc1ccccc12	4	33*	5	72*
CCCNC(=O)c1cc2c3ccccc3n(C)c2s1	8	4	-4	7
COC(=O)c1c(-c2ccccc2)csc1N1C(=O)Nc2ccccc2N1O	2	11	19	0
C=CCOc1c(Cl)cc(CNc2ccc(C)c(Cl)c2)cc1OC	5	7	-10	-2
O=C1Cc2ccccc2C(=O)N1CCc1ccccc1	67*	24	8	4
CCOC(=O)c1sc2nc3c(SCC(=O)O)cc(C(=O)c4ccccc4O)cn3c(=O)c2c1C	2	-7	23	8
Cc1ccc(Cl)cc1NC1=C/C(=N\S(=O)(=O)c2cccs2)c2ccccc2C1=O	60*	10	2	-21
CCOC(=O)C1C(=O)NC(c2ccccc2)=NC1c1cccc(Br)c1 (centres undefined)	22*	-2	-2	7
COC(=O)C1=C(C)N(c2ccc(OC)c(OC)c2)C(=O)C1	20*	-4	7	6
COc1cccc(CN(Cc2ccco2)C(c2ccc(F)cc2)c2nnnn2C(C)(C)C)c1 (centres undefined)	1	-10	20	-7
Fc1cccc(Oc2nc3ccccc3n3cccc23)c1	65*	-11	-8	17
COc1cc(C(=O)NCC(=O)Nc2ccc(F)c(F)c2)ccc1OCC(=O)N1CCOCC1	20*	-17	nt	4
Cc1ccc(C)c(OCCC(=O)OCC(=O)Nc2ccc(C)c(S(=O)(=O)N3CCCCC3)c2)c1	-10	2	nt	1
O=C1Nc2ccc(Br)cc2/C1=C/C1CC=CCC1 (centres undefined)	28*	5	-7	-22
Cc1ccc(NC(=O)C2CCCN(S(=O)(=O)c3c(C)noc3/C=C/N(C)C)C2)cc1F (centres undefined)	17*	-2	18	6
Oc1oc(-c2ccccc2)nc1/C=N/c1ccccn1	71*	-4	-1	-12
C=CCn1c(SCc2n[nH]c(=S)n2-c2ccccc2)nnc1-c1ccccc1	-1	-2	5	1
C/C=C/C(=O)N1CC2(CC(c3cccc(NC(=O)/C(C)=C/C)c3)=NO2)C[C@H]1C(N)=O (some centres undefined)	18*	-9	nt	6
CC1(C)CN(c2ccsc2C(=O)O)C1=O	26*	-28	0	-5
O=C(COc1ccccc1[N+](=O)[O-])N(Cc1ccco1)C1CCS(=O)(=O)C1 (centres undefined)	25*	11	3	-6
Cn1c(SCc2cccc(F)c2)nnc1-c1cnccn1	54*	-14	-5	0
N#Cc1nc(-c2ccccc2Cl)oc1N1CCN(C(=O)c2ccco2)CC1	0	17	-8	15
SMILES	CTSL1 counter	ZTA counter	HCV NS3 hel inh	EBNA-1 inh
O=[N+]([O-])c1cc(Cl)ccc1NCCNc1ncc(C(F)(F)F)cc1Cl	5	10	-15	17
CC(C)CN(CCNC(=O)CN1C(=O)COc2ccc(S(=O)(=O)N3CCC(C)CC3)cc21)CC(C)C	20*	-12	11	-8
COc1ccc(/C=N/n2cnc3c([nH]c4ccccc43)c2=O)cc1COc1ccccn1	26*	-1	-13	-3
CC(C)=CCSc1nnc([C@@H](NC(=O)OC(C)(C)C)C(C)C)o1	36*	-6	1	-3
COc1ccc(-c2ccc(SCC(=O)NC3CCCC3)nn2)cc1OC	2	29	2	-3
COc1cnc(-c2ccccc2)nc1Oc1ccc(Cl)cc1C	19*	10	19	6
CCc1cc2cccc(C)c2nc1SCC(=O)NC1CCCC1	-4	-2	-2	-11
COc1ccccc1C(=O)Nc1ccc2c(c1)CN(Cc1cnc(C)s1)CC2	0	0	-4	1
O=c1cc(Nc2cccc(Br)c2)[nH]c(=O)[nH]1	-9	-5	-1	-12
O=C(NNC(=S)NCCc1ccccc1)c1ccc(Br)s1	18*	-12	11	-13
Cc1ccc(C)c(S(=O)(=O)N2C(=S)NC(=O)C2C(C)C)c1 (centres undefined)	17*	15	1	3
COc1ccc(C2=NN(C(N)=S)C(c3ccccc3)C2)cc1 (centres undefined)	55*	-17	11	-2
COc1ccc(C)cc1NC(=O)C(NCC(O)c1ccccc1)c1ccccc1 (centres undefined)	-3	-9	-26	-4
O=Cc1c[nH]c2ccc(C(=O)c3ccccc3)cc12	18*	-23	33	-4
O=C1NC(=S)S/C1=C/c1ccc(OC(=O)c2ccco2)cc1	0	14	21	-5
Cc1ccc(CONC(=O)c2ccc(Cl)cc2)cc1	nt	-11	nt	nt
CSc1cccc(NC(=S)NN(C)C)c1	2	-5	-2	0
CCCc1cc(Nc2cccc(OC)c2)n2ncnc2n1	18*	6	2	1
Nc1ccc(N2CCN(c3ccc(F)cc3)CC2)cc1	-5	2	10	-18
CC1CCN(C(=O)/C=C/c2ccc(C(C)(C)C)cc2)CC1	-1	-3	-3	-1
CCCC(NC(=O)CCl)c1ccccc1 (centres undefined)	22*	-13	0	-3
COc1ccc(-n2c(=S)[nH]c3cc(C(=O)NCc4ccco4)ccc3c2=O)c(OC)c1	19*	-11	2	-1
NC(=O)C1CCN(C(=O)CN(c2cccc(C(F)(F)F)c2)S(=O)(=O)c2ccccc2)CC1	-3	9	3	-10
CC(C)[C@H](NC(=O)OC(C)(C)C)c1nnc(S(=O)(=O)Cc2c(F)cccc2Cl)o1	41*	-7	nt	-1
CC(=O)Nc1ccc(NC(=O)c2cc(=O)c3ccc(C)cc3o2)cc1	4	19	-10	5
SMILES	CTSL1 counter	ZTA counter	HCV NS3 hel inh	EBNA-1 inh
COc1ccccc1/C=C/C=N/NC(=O)c1ccco1	4	12	-4	5
O=C(/C=C1\SC(=O)N(CC(=O)Nc2ccc(F)cc2)C1=O)Nc1ccc(Cl)cc1	-1	12	14	8
Cc1ccccc1C(=O)NC(CC(C)C)C(=O)OCc1cc(=O)n2cc(Br)ccc2n1 (centres undefined)	27*	-11	0	-3
CC12CC3CC(C)(C1)CC(C(=O)NC(=S)N1CCOCC1)(C3)C2	0	-7	2	-7
COc1cc(/C=C/C(=O)O)cc(S(=O)(=O)Nc2ccccc2Oc2ccccc2)c1OC	21*	-15	10	0
O=C(NCCNC(=O)c1cccs1)c1ccco1	19*	-2	1	-5
